What all share (assay type): ADME, organism-based
For one assay, the species on record is Rattus norvegicus. Kind of assay: Tested for antimuscarinic potency on rat bladder. The conditions noted are these: for Kb: Rattus norvegicus, read-out: pA2 (converted).
For assay [1], the species on record is Cavia porcellus. Kind of assay: Tested for antimuscarinic potency on guinea pig heart rate. The conditions noted are these: for Kb: Cavia porcellus, Heart, read-out: pA2 (converted). In outline:
(§1)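 Guinea pig heart (force and rate) antagonism of carbachol as agonist; pA2 from Schild plot with slope constrained to 1; six to eight replications. Where an antagonist lowered the carbachol maximum at 1×10^-5 M, −log Kb was instead calculated from log(Dr − 1) = log[ant.] − log Kb at a single antagonist concentration of 3×10^-6 M.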

For assay [2], the species on record is Cavia porcellus. Kind of assay: Tested for antimuscarinic potency on guinea pig ileum. The conditions noted are these: for Kb: Cavia porcellus, Ileum, read-out: pA2 (converted).
Assay [3] is filed under the species Cavia porcellus. Kind of assay: Tested for antimuscarinic potency on guinea pig heart force. The conditions noted are these: for Kb: Cavia porcellus, Heart, read-out: pA2 (converted). In outline: as §1

Each structure is given as a SMILES string.

As a reminder, the pA2 is the negative logarithm of the molar antagonist concentration that doubles the agonist concentration needed for the same response. A high value points to a more potent antagonist. With `C[N+](C)(C)C[C@@H]1CS[C@](c2ccccc2)(C2CCCCC2)O1.[I-]` (stereo in doubt; (+)-2), the pA2 in the assay listed under Rattus norvegicus was determined as 8.29; in the assay filed under Cavia porcellus [1], 8.05; in the assay listed under Cavia porcellus [2], 8.57; in the assay listed under Cavia porcellus [3] it was 8.1.
Turning to `C[N+](C)(C)C[C@@H]1CS[C@@](c2ccccc2)(C2CCCCC2)O1.[I-]` (stereo in doubt; (+)4), the pA2 in the assay filed under Rattus norvegicus turned out to be 8.58; in the assay listed under Cavia porcellus [1] it was 8.35; in the assay listed under Cavia porcellus [2], 8.79; in the assay listed under Cavia porcellus [3], 8.47.
The matching figures for `C[N+](C)(C)C[C@@H]1CS[C@](c2ccccc2)(C2CCCCC2)O1.[I-]` (stereo in doubt; (-)2): 7.61, 8.06, 7.86 and 8.07.
With `C[N+](C)(C)C[C@@H]1CS[C@@](c2ccccc2)(C2CCCCC2)O1.[I-]` (racemic), the pA2 in the assay filed under Rattus norvegicus turned out to be 8.22; in the assay filed under Cavia porcellus [1], 7.91; in the assay filed under Cavia porcellus [2] it was 8.38; in the assay filed under Cavia porcellus [3] it was 8.13.
As for `CN1[C@@H]2CC[C@H]1C[C@@H](OC(=O)C(CO)c1ccccc1)C2` (stereo partly drawn) [ATROPINE], the Kb in the assay listed under Rattus norvegicus was 1.29 nM.
Take `CN(C)C[C@@H]1CS[C@@](c2ccccc2)(C2CCCCC2)O1` (racemic): the Kb in the assay listed under Rattus norvegicus is 123 nM; in the assay listed under Cavia porcellus [1] it was 162 nM; in the assay filed under Cavia porcellus [2], 37.2 nM; in the assay listed under Cavia porcellus [3] it was 263 nM.
Consider `C[N+](C)(C)C[C@@H]1CS[C@](c2ccccc2)(C2CCCCC2)O1.[I-]` (racemic), for which the pA2 turned out to be 8.05 in the assay filed under Rattus norvegicus and 8.26 in the assay filed under Cavia porcellus [2]. Further, the Kb in the assay listed under Cavia porcellus [1] was 7.24 nM; in the assay listed under Cavia porcellus [3], 7.76 nM.
For `CN(C)C[C@@H]1CS[C@](c2ccccc2)(C2CCCCC2)O1` (racemic), the Kb was 44.7 nM in the assay filed under Rattus norvegicus, 37.2 nM in the assay listed under Cavia porcellus [1], 12 nM in the assay filed under Cavia porcellus [2] and 33.1 nM in the assay listed under Cavia porcellus [3].
Take `C[N+](C)(C)C[C@@H]1CS[C@@](c2ccccc2)(C2CCCCC2)O1.[I-]` (stereo in doubt; (-)4): the pA2 in the assay filed under Rattus norvegicus was determined as 7.45; in the assay filed under Cavia porcellus [1] it was 7.99; in the assay filed under Cavia porcellus [2], 7.86; in the assay listed under Cavia porcellus [3], 8.16.

Values taken from ChEMBL document CHEMBL1124194, “Enantioselectivity of muscarinic antagonists. Isomeric 2-cyclohexyl-2-phenyl-5-[(dimethylamino)methyl]-1,3-oxathiolane methiodides” (J Med Chem, 1988).
